A selection: hits, their analogues and other compounds. The true share with any hit is near 1.7%.
T cell HTS = T cell immune modulation candidate. 2C CD8+ T cell-vesicle binding, flow cytometry; stronger effect = lower value. response (vesicle binding), % at 7 µM. 330,000 compounds, 0.068% hits. AID 2052;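 active = response, share of CD8 T cells binding vesicles, and their 90th percentile fluorescence all below set limits, cut at about 80% in these data, passing the limit was not always enough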;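 note: values below 100% mean blocked vesicle binding to the CD8+ T cells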
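incubation = binding step 1.5 h, 37 °C, antibody labelling 20 min, ice | test system = 2C mouse CD8+ T cells | read-out basis = percent CD8+ FL2 mean versus row control | controls = Peptide-free naked vesicles (low) and QL9 vesicles with 0.7% DMSO vehicle (high) | detection = flow cytometry of vesicle-bound cells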
Myeloid diff MLP = compounds promoting myeloid differentiation | ER-HoxA9 myeloid progenitors, lysozyme-GFP differentiation, flow cytometry | calls only at 10 µM | 360,000 compounds, 1% hits | AID 624256;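 active = normalized GFP-positive differentiation at or above the plate's own cutoff, the solvent-only control mean plus 3 SD; inconclusive = no clear call, values can overlap the other calls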;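 note: cells exposed to compound for four days before flow analysis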
DSG3 Ab inh = blocks pemphigus antibody binding to human desmoglein-3 | P32926 | 310,000 compounds, 0.48% hits | DSG3-coupled beads, scFv-anti-DSG3-GFP binding, flow cytometry; stronger effect = lower value | binding (percent of control), % at 10 µM;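 active = binding more than 3 SD below its plate's average and above zero; inconclusive = below that plate limit but binding exactly zero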
Vif imaging = HIV Vif inhibition. HEK293T cells, Vif self-association by quenched fluorescence, imaging, 24 h. AID 602346. inhibition, % at 7.49 µM. 340,000 compounds, 0.35% hits; in the data active = inhibition above about 50%, passing the limit was not always enough; inconclusive = no clear call, values can overlap the other calls; inactive = below about 31%
Numbers stand for hits.

For COc1ccccc1N1C(=O)CCC1(C#N)c1ccccc1 (stereo unspecified) the results were T cell HTS inactive, Myeloid diff MLP inactive and Vif imaging 69.
Screening Cc1ccc(C(=O)NNC(=O)CCC(=O)NCc2ccccc2)cc1Br returned T cell HTS inactive, Myeloid diff MLP active, DSG3 Ab inh inactive and Vif imaging inactive.
O=C(COC(=O)c1ccc(S(=O)(=O)N2CCCC2)cc1)NCc1ccc(Cl)cc1 was read as T cell HTS inactive, Myeloid diff MLP inactive, DSG3 Ab inh 71 and Vif imaging inactive.
CC(=O)NS(=O)(=O)c1ccc(NC(=S)NC(=O)C2CCC2)cc1 was read as Myeloid diff MLP inactive, DSG3 Ab inh inactive and Vif imaging inactive.
Screening CCOc1ccc(NC(=O)c2ccc(NC(=O)CSc3nc4ccccc4c(=O)[nH]3)cc2)cc1 returned T cell HTS inactive, Myeloid diff MLP inactive, DSG3 Ab inh 80.7 and Vif imaging inactive.
Screening COc1ccc(C(=O)C(=O)N2CCN(c3ccc(C)cc3)CC2)cc1OC returned Myeloid diff MLP inactive.
`O=C(Nc1cccc(Cl)c1)c1csc(COCCO)n1` gave Myeloid diff MLP inactive.
For CC1(C(=O)O)CCCN1C(=O)c1cccc2ccccc12 (stereo unspecified) the results were Myeloid diff MLP inactive and Vif imaging inactive.
`Cn1c(CNc2ccccc2O)nc2ccccc21` gave T cell HTS inactive, Myeloid diff MLP active, DSG3 Ab inh inactive and Vif imaging inactive.
Screening C=C1C(=O)[C@]23C[C@H]1CCC2[C@]1(C)CCC[C@@](C)(C(=O)O)C1C[C@@H]3O (stereo partly specified) returned Myeloid diff MLP inconclusive and Vif imaging inactive.
`CCc1noc(C)c1C(=O)N(C)CC(=O)Nc1ccccc1C(F)(F)F` gave T cell HTS inactive, Myeloid diff MLP inactive, DSG3 Ab inh 7.5 and Vif imaging inactive.
`COc1ccc(S(=O)(=O)N2CCCCC2c2cc(C(=O)Nc3ccccc3)no2)cc1` (stereo unspecified) gave Myeloid diff MLP inactive and Vif imaging inactive.
`Cc1ccc(NC(=O)CCC(=O)Nc2nnc(C3CCCCC3)s2)cc1` gave T cell HTS inactive, Myeloid diff MLP active, DSG3 Ab inh inactive and Vif imaging inactive.
Screening CCN(CC)C(=O)CSc1nnc([C@H](CCSC)NC(=O)OC(C)(C)C)o1 returned T cell HTS inactive, Myeloid diff MLP inactive, DSG3 Ab inh inactive and Vif imaging inactive.
Screening O=C(NC1CCCC1)C(c1ccccn1)N(C(=O)c1csnn1)c1ccccc1 (stereo unspecified) returned T cell HTS inactive, Myeloid diff MLP inactive, DSG3 Ab inh inactive and Vif imaging inactive.
O=c1[nH]nc(-c2ccc(NCCO)c([N+](=O)[O-])c2)c2ccccc12 was read as T cell HTS inactive, Myeloid diff MLP inactive, DSG3 Ab inh inactive and Vif imaging 56.
`CCCN(C(=O)CSc1n[nH]c(-c2ccc(OC)cc2)n1)c1c(N)n(Cc2ccccc2)c(=O)[nH]c1=O` gave T cell HTS inactive, Myeloid diff MLP active, DSG3 Ab inh inactive and Vif imaging inactive.
For CCOC(=O)C1=CCN(S(=O)(=O)c2ccc(C)cc2)C1c1ccccc1F (stereo unspecified) the results were Myeloid diff MLP inactive.
`O=C(CNCC1CCCO1)NCc1ccco1` (stereo unspecified) gave T cell HTS inactive, Myeloid diff MLP active and DSG3 Ab inh inactive.
CCN1C(=O)[C@H]2[C@H]3CN=C(SCc4ccc(C#N)cc4)N3[C@@](Cc3ccccc3)(C(=O)OC)[C@H]2C1=O was read as Myeloid diff MLP inactive, DSG3 Ab inh inactive and Vif imaging inactive.
`O=C(CSc1ccsc1[N+](=O)[O-])N1CCN(c2ccc(Cl)cc2)CC1` gave T cell HTS inactive, Myeloid diff MLP active, DSG3 Ab inh inactive and Vif imaging inactive.
`CCN(C1CCCCC1)S(=O)(=O)CCNC(=O)c1ccc(OC)cc1` gave Myeloid diff MLP inactive, DSG3 Ab inh inactive and Vif imaging inactive.
Screening N#Cc1ccc(C(C(=O)NC2CCCCC2)n2c(=O)c(-c3cc4ccccc4[nH]3)nc3ccccc32)cc1 (stereo unspecified) returned Myeloid diff MLP active.
Screening COc1ccc(/C=C(\C#N)C(=O)Nc2cc(S(=O)(=O)N3CCOCC3)ccc2N2CCCC2)cc1 returned T cell HTS inactive, Myeloid diff MLP inactive, DSG3 Ab inh inactive and Vif imaging inactive.
CC(=O)C1=C(O)C(=O)OC1c1ccc(Cl)cc1 (stereo unspecified) was read as T cell HTS inactive, Myeloid diff MLP inactive, DSG3 Ab inh 76 and Vif imaging inactive.
COCCCNC(=O)Cn1cnc(C(=O)Nc2ccc(C)c(C)c2)n1 was read as Myeloid diff MLP inactive and DSG3 Ab inh inactive.
O=C(Nc1ccc(F)c(Cl)c1)C1CC2CCC1C2 (stereo unspecified) was read as T cell HTS inactive, Myeloid diff MLP inactive, DSG3 Ab inh inactive and Vif imaging inactive.
Screening CC(C)Oc1ccc(C(=O)Nc2ccc(NC(=O)c3ccco3)c(Cl)c2)cc1 returned T cell HTS inactive, Myeloid diff MLP inactive, DSG3 Ab inh 54 and Vif imaging inactive.
`CC(=O)c1ccc(NC(=O)CSc2nc(C3CC3)nc3ccccc23)cc1` gave T cell HTS inactive, Myeloid diff MLP inactive, DSG3 Ab inh inactive and Vif imaging 51.0.
`N#C/C(=C(/O)COC(=O)c1ccc(C#N)cc1)c1nc2ccccc2s1` gave T cell HTS inactive, Myeloid diff MLP active, DSG3 Ab inh inactive and Vif imaging inactive.
`COc1ccc(CN(C(C)=O)c2cc(C)c([N+](=O)[O-])cc2OC)cc1OC` gave Myeloid diff MLP inactive, DSG3 Ab inh inactive and Vif imaging inactive.
Screening Cc1[nH]n(-c2ccccc2)c(=O)c1C(=O)c1ccccc1 returned T cell HTS inactive, Myeloid diff MLP inactive, DSG3 Ab inh inactive and Vif imaging inactive.
COc1cc(OC)cc(C(=O)N2CCC(n3c(C)nc4cc(F)ccc43)CC2)c1 was read as T cell HTS inactive, Myeloid diff MLP active and Vif imaging inactive.
Screening COC(=O)CSc1nc(C2CC2)cc(C(F)(F)F)c1C#N returned T cell HTS inactive, Myeloid diff MLP inactive, DSG3 Ab inh inactive and Vif imaging 79.
`O=C(NCc1ccco1)c1cccc2c1C(=O)c1ccc(N3CCC(Cc4ccccc4)CC3)cc1S2(=O)=O` gave T cell HTS inactive, Myeloid diff MLP inactive, DSG3 Ab inh inactive and Vif imaging inactive.
`N#Cc1nc(COc2ccccc2)oc1N1CCCCCC1` gave T cell HTS inactive, Myeloid diff MLP inactive, DSG3 Ab inh inactive and Vif imaging inactive.
NC(COCc1ccccc1)c1csc(Nc2ccc(C(=O)c3ccccc3)cc2)n1 (stereo unspecified) was read as Myeloid diff MLP inactive and Vif imaging inactive.
Screening CCCCCCCCN1C(=O)[C@H](CC(=O)NCCCN2CCCC2=O)C[C@@]2(C(=O)OC)CCCCC=C12 returned Myeloid diff MLP inactive.

Bioassay records deposited in PubChem BioAssay by several laboratories.
